Source: the RNAGym collection of RNA variant scans (doi:10.1126/science.aae0568)
Fewer inactive variants are shown than the library holds.

B1: tRNA (parent)
chain: GUUCCGUUGGCGUAAUGGUAACGCGUCUCCCUCCUAAGGAGAAGACUGCGGGUUCGAGUCCCGUACGGAACG

Variants of: B1
Assay: yeast fitness relative to wild type (ratio to wild type); higher = fitter; tRNA-Arg(CCU), competitive growth, 37 C, YPD
Procedure, shortened: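 The tRNA-Arg(CCU) gene variants were made by chemical synthesis with a 3% per-site mutation rate at 69 sites and inserted at the native genomic locus of Saccharomyces cerevisiae. After pooling, the strains were competed in YPD at 37°C for 24 hours in six parallel replicates. Gene amplicons from the start population and each end population were read by 100-nucleotide paired-end sequencing, and Darwinian fitness relative to wild type was taken from genotype frequency changes. Genotypes needed ≥ 100 starting reads, and estimates < 0.5 were set to 0.5.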

Variant | yeast fitness
U2A C5A G50A | ≤ 0.5
A40C A42U C49U G50C C66U | 0.565
C61A A69U | 0.816
C11U A14G U19A | 0.658
G9A A43U C49U | 0.744
C5G U7C A45U C55G | ≤ 0.5
C24A C31A A65C | ≤ 0.5
C4G U7G G12C A20U | ≤ 0.5
A21G U53A A57U | 0.516
A36C C49G | 0.56
C4U U28A C66U | 0.658
C5U G17C U26G | 0.511
U32C G68C | 0.808
G10A U26A C27U C29A G48A C62A | ≤ 0.5
U3A U32C A69U | 0.685
C22A C49A | 0.669
C4G G10U A14U C24U C33U G52A C66U | ≤ 0.5
C4U G17C U47C C49A | ≤ 0.5
C5U C29A A65C | ≤ 0.5
C30U C55G | 0.553
C11U A20U A65C | ≤ 0.5
C11A C27U G56C | ≤ 0.5
U3A A20C U32A | ≤ 0.5
A21C A57U | 0.752

Variant | yeast fitness
C5G G25C G56A | 0.62
A20U C22G G23A A43U G48A | ≤ 0.5
G6C G51C A65C | 0.579
C24G A42G A43U C46U C62U | ≤ 0.5
U8C G23A C30G | ≤ 0.5
U2A A57U C61U C66G | ≤ 0.5
G25A C29G A45C C46G | ≤ 0.5
C5U C22U C33U | 0.561
A21U C29G C31G A43U | 0.574
C11A G51C | 0.585
C11U A21C A70G | ≤ 0.5
U2G A37C C61U G67A | ≤ 0.5
C4U G18C C27U C33G A43C A70U | 0.659
C24A C31U A42C U64A | ≤ 0.5
A43U G50C | 0.812
U2G G12A U13A G25C U28A C33A G67U | ≤ 0.5
U28C C55U | 0.685
G51C A57G | 0.52
U16C G25C U26C C34U U64G | 0.528
C22A C34A G56C G58A C61A | 0.597
U19G G25A | 0.958
G10A C22U G68A | ≤ 0.5
U7A G23C | 0.519
G10A C27A A36U A37U G48C C61G A69U | 0.576

Variant | yeast fitness
U28A G58A | 0.913
C5A G67A | 0.933
A15C U53A | 0.578
U16G U35C G56C | ≤ 0.5
A14C U16A G41C G63C A65U | 0.586
A14C U19G U32A | ≤ 0.5
C27U C49U | 1
G12A C24A | 0.751
C29U A40G U47A C61U C62A A70G | ≤ 0.5
U7A G23A C30U C33A G41C A42U | ≤ 0.5
G12A C22G G52C G58C A65U | 0.53
C30G U35C | ≤ 0.5
C5G U13C A21C G67A | ≤ 0.5
A14U G44C | 0.673
C4G C29A C34U A36U | 0.578
G18C C24U A40U G56A A65G C66U | ≤ 0.5
C33U A43C C46G | ≤ 0.5
C34A C49G G50A U64A | 0.551
C4U C22U G25A C31U C60G A70G | ≤ 0.5
G50A C62U | 1
C11A C31U A70U | 0.629
A14C G51A A69U A70G | ≤ 0.5
C22G G38U A42U | ≤ 0.5
C4G U53G C66A | ≤ 0.5

Variant | yeast fitness
G23C A70C | 0.73
C4U A20G C24U | 0.624
G17A G18C G39C A69U | ≤ 0.5
C4U G10A C24U C61A | 0.623
U16A U28C C33G A36U | ≤ 0.5
C24U G51A | 0.675
U3A G9C G56C | ≤ 0.5
A40U A42C C55U C62U | ≤ 0.5
G9A C46G C49U A69C | 0.709
A20C C22G C33A U59C | ≤ 0.5
C11G G12C A20G A43G A45C G67A | ≤ 0.5
A36U A37U A45U A65G | ≤ 0.5
A42U A45C A70C | 0.721
U28C G58A | 0.937
C5U G51C U53C | ≤ 0.5
U3A C27G | 0.643
C5A A42C | 0.842
U19A A43U A70U | 0.825
G56A G67A A69C | 0.797
C34U A69U A70C | 0.541
G25C U47G G52A | 0.549
G23C C61U | 0.703
U19C A20U A43U | 0.66
U28C U35C | 0.751

Variant | yeast fitness
C5U G10C A21U C22U C27U U32C C46U C61G | ≤ 0.5
G51A U53A A69C | ≤ 0.5
C4U G25A G50C U54C | ≤ 0.5
U28A G52A A57U C60U A65G G68A | 0.59
C5U U26G C49G | ≤ 0.5
U26A A37C C61A | ≤ 0.5
A20U A42C C60A | ≤ 0.5
U13G A69C | 0.951
U2C C34U C46A | ≤ 0.5
U8A C30G C61A | ≤ 0.5
U13A C46A | 0.979
C4U C30A C49U | 0.825
A20G C30G G56C C62U | ≤ 0.5
C24A C29U A36U C55U | ≤ 0.5
U26A C55G | 0.571
U3C A15G C30A | 0.564
A15U C27U C49U | 0.655
C30G G58A | 0.678
C4A A14C A21C C22U C24U C29U U53C | 0.568
U8A A15C G18C C49U C62U | ≤ 0.5
G38C C62A | 0.624
G10C C55A C61U A65C G68A | ≤ 0.5
G38A U64A | 0.765
U7A U8A G10C C27G C34G C55U | 0.527

Variant | yeast fitness
C11G C34G A65U | ≤ 0.5
C24U C61U U64C | 0.697
G12A A15G U54G | ≤ 0.5
G12A A15C C62U C66G A70G | 0.562
U3A G38C | 0.611
G9A C31U C55U | 0.694
A36U C62G | 0.623
C5U C33A A36C A37C A43G A69U | ≤ 0.5
G6A C11G C34G A42G C62U | 0.609
C5G C29A G48A A65U | ≤ 0.5
G41C A69U | 0.813
A21C G44A U47C | 0.51
C33A G44A G68U | ≤ 0.5
U28A A40C | 0.961
G39A U47A C55U G67A A69G | ≤ 0.5
C22U A43G A45C C46G G63A | 0.635
U7A A45C C66U | 0.535
A20C C27U C62U | 0.731
C34G G52C C60G | ≤ 0.5
A14U U47A | 0.575
U3G G23A A36U A43G C61A A70G | ≤ 0.5
U2C A69U | 0.96
A40C C60U C61U | ≤ 0.5
U2G C11A A14C C34A | ≤ 0.5

Variant | yeast fitness
U2C U8A G17C G38A | ≤ 0.5
A20U C27A A40G A69U | ≤ 0.5
C5U U13A A43G A45G C62G | ≤ 0.5
U2G A42U A70U | 0.539
U16A A21U C24A | ≤ 0.5
U16A U19A C46U U64C | 0.74
A45U C55U | 0.743
C11U C31G A37U G51C G58A | ≤ 0.5
G9C A20G U35C A36G U59A C66G | ≤ 0.5
A15G C46G C61G | 0.567
A14G U28G C29U C49U U54A C55U A70C | 0.603
C31G A37G | 0.79
U2C U26G A65G | 0.712
U8C A20C A21C A36U A45C | ≤ 0.5
G58A G67C A69C | 0.542
C31G A45C C60A G63A | ≤ 0.5
A15C A69U | 0.892
G10C G51A | 0.585
C24U U47C G67C | 0.688
U19A C27U A45C G63A | 0.729
C34G G38C A70G | ≤ 0.5
C31U C61U C66A | ≤ 0.5
C4U C29U A43U | 0.756
